PMC2748801 (Journal of the American Chemical Society, 2009)
Square brackets hold non-standard residues; d marks the D form. Ends that are not written are not given here. Orn = NCCC[C@H](N)C(=O)O; Dab = NCC[C@H](N)C(=O)O; Dap = NC[C@H](N)C(=O)O

Assays:
[1] = tested on: hairpin from IRES domain IV of HCV (IRES); assay type: binding; details: for Discrimination ratio against IRES RNA: average Kd against other hairpins (RRE, TAR, 16S A-site)/Kd against IRES; for Kd against IRES hairpin (in words): fluorescence anisotropy, 3i and 3j relative to 3d
[2] = Circular dichroism, α-helical content of peptide alone; assay type: physicochemical; details: CD; for helicity (first value): 10 mM H3PO4, 20 °C; for helicity (second value): 50% TFE in 10 mM H3PO4, 20 °C
Summary of the method: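 Far-UV CD spectra of each free peptide, with no RNA, at 20 °C under temperature control, in 10 mM H3PO4 and in 50% TFE in the same buffer. Scans ran 190–250 nm with 1 nm bandwidth, 0.5 nm data pitch, 20 nm/min, 16 s response and 0.1 cm path, averaging three accumulations. α-Helical content was calculated from the spectra.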

## Ac-LKKLLKLLKKLLKWAG-NH2 [2u]
[1]
  Discrimination ratio against IRES RNA: 14
  Kd against IRES hairpin (in words): subnanomolar
[2]
  helicity (first value): 20%
  helicity (second value): 52%

## Ac-LKKLLKLLKKLWKLAG-NH2 [2t]
[1]
  Discrimination ratio against IRES RNA: 5.8
[2]
  helicity (first value): 12%
  helicity (second value): 58%

## Ac-LKKLLKLLKKWLKLAG-NH2 [2s]
[1]
  Discrimination ratio against IRES RNA: 5.8
[2]
  helicity (first value): 27%
  helicity (second value): 60%

## Ac-LKKLLKLWKKLLKLAG-NH2 [2r]
[1]
  Discrimination ratio against IRES RNA: 0.67
[2]
  helicity (first value): 14%
  helicity (second value): 59%

## Ac-LKKLLKWLKKLLKLAG-NH2 [2q]
[1]
  Discrimination ratio against IRES RNA: 15
  Kd against IRES hairpin (in words): subnanomolar
[2]
  helicity (first value): 19%
  helicity (second value): 71%

## Ac-LKKLWKLLKKLLKLAG-NH2 [2p]
[1]
  Discrimination ratio against IRES RNA: 3.3
[2]
  helicity (first value): 20%
  helicity (second value): 56%

## Ac-LKKWLKLLKKLLKLAG-NH2 [2o]
[1]
  Discrimination ratio against IRES RNA: 5.5
[2]
  helicity (first value): 4.6%
  helicity (second value): 52%

## Ac-WKKLLKLLKKLLKLAG-NH2 [2n]
[1]
  Discrimination ratio against IRES RNA: 2.4
  Kd against IRES hairpin (in words): subnanomolar
[2]
  helicity (first value): 48%
  helicity (second value): 65%

## LKKLLKLLKKLL[Dab]LAG [2h]
[1]
  Discrimination ratio against IRES RNA: 2.0
[2]
  helicity (first value): 24%
  helicity (second value): 34%

## LKKLLKLLKKLL[Dap]LAG [2i]
[1]
  Discrimination ratio against IRES RNA: 12
[2]
  helicity (first value): 39%
  helicity (second value): 54%

## LKKLLKLLKKLL[Dap]WAG [3g]
[1]
  Discrimination ratio against IRES RNA: 9.4
[2]
  helicity (first value): 41%
  helicity (second value): 63%

## LKKLLKLLKKLL[Orn]LAG [2g]
[1]
  Discrimination ratio against IRES RNA: 3.3
[2]
  helicity (first value): 36%
  helicity (second value): 53%

## LKKLLKLL[Dab]KLLKLAG [2e]
[1]
  Discrimination ratio against IRES RNA: 6.5
[2]
  helicity (first value): 43%
  helicity (second value): 57%

## LKKLLKLL[Dap]KLLKLAG [2f]
[1]
  Discrimination ratio against IRES RNA: 0.6
[2]
  helicity (first value): 25%
  helicity (second value): 57%

## LKKLLKLL[Orn]KLLKLAG [2d]
[1]
  Discrimination ratio against IRES RNA: 9.1
[2]
  helicity (first value): 28%
  helicity (second value): 57%

## LKKLLKLL[Orn]KLLKWAG [3f]
[1]
  Discrimination ratio against IRES RNA: 1.0
[2]
  helicity (first value): 36%
  helicity (second value): 58%

## LKKLLKLL[Orn]KLL[Dap]LAG [2k]
[1]
  Discrimination ratio against IRES RNA: 25
[2]
  helicity (first value): 48%
  helicity (second value): 61%

## LKKLLKLL[Orn]KLL[Dap]WAG [3h]
[1]
  Discrimination ratio against IRES RNA: 1.6
[2]
  helicity (first value): 12%
  helicity (second value): 56%

## LKKLLKWLKKLL[Dap]LAG [3c]
[1]
  Discrimination ratio against IRES RNA: 17
[2]
  helicity (first value): 29%
  helicity (second value): 36%

## LKKLLKWL[Orn]KLLKLAG [3b]
[1]
  Discrimination ratio against IRES RNA: 4.2
[2]
  helicity (first value): 34%
  helicity (second value): 52%

## LKKLLKWL[Orn]KLL[Dap]LAG [3d]
[1]
  Discrimination ratio against IRES RNA: 45
[2]
  helicity (first value): 32%
  helicity (second value): 38%

## LKKLL[Dab]LLKKLLKLAG [2b]
[1]
  Discrimination ratio against IRES RNA: 6.3
[2]
  helicity (first value): 23%
  helicity (second value): 63%

## LKKLL[Dab]LLKKLLKWAG [3e]
[1]
  Discrimination ratio against IRES RNA: 28
[2]
  helicity (first value): 39%
  helicity (second value): 45%

## LKKLL[Dab]LLKKLL[Dap]LAG [2l]
[1]
  Discrimination ratio against IRES RNA: 13
[2]
  helicity (first value): 40%
  helicity (second value): 50%

## LKKLL[Dab]LL[Orn]KLLKLAG [2j]
[1]
  Discrimination ratio against IRES RNA: 6.3
[2]
  helicity (first value): 49%
  helicity (second value): 57%

## LKKLL[Dab]LL[Orn]KLL[Dap]LAG [2m]
[1]
  Discrimination ratio against IRES RNA: 4.9
[2]
  helicity (first value): 49%
  helicity (second value): 69%

## LKKLL[Dab]WLKKLLKLAG [3a]
[1]
  Discrimination ratio against IRES RNA: 10
[2]
  helicity (first value): 29%
  helicity (second value): 55%

## LKKLL[Dap]LLKKLLKLAG [2c]
[1]
  Discrimination ratio against IRES RNA: 2.4
[2]
  helicity (first value): 26%
  helicity (second value): 61%

## LKKLL[Orn]LLKKLLKLAG [2a]
[1]
  Discrimination ratio against IRES RNA: 2.5
[2]
  helicity (first value): 13%
  helicity (second value): 82%
